Screening data deposited in PubChem BioAssay by Broad Institute.
Most compounds without a hit are left out; they make up all but 3.4% or so of the library.
E-selectin induc: induces E-selectin expression in human endothelial cells. HUVEC E-selectin immunofluorescence imaging; normalized: neutral wells 0, TNF-alpha wells 100. P16581. hit rate 0.37% among 260,000. activation, % at 7.58 µM;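 active means mean E-selectin-positive cell signal at least 10% of the positive control, reached in at least 60% of replicates, without over 20% cell loss; inconclusive means no rule given, readout overlaps actives, possibly toxicity-flagged; inactive means the rest, including those meeting only one limit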
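assay system = HUVEC, human umbilical vein endothelial cells | input = 3,000 HUVEC seeded per well | medium = EGM-2 growth medium on 0.1% gelatin-coated wells | dosing = one compound dose added by pin transfer | signal = immunofluorescence imaging | read-out basis = % PE-positive cells | control set = TNF-alpha, DMSO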
rRNA inh HTS: selective bacterial rRNA inhibition in E. coli. E. coli WT GFP vs humanized-ribosome RFP mutants, fluorescence, 24 h; stronger effect = lower value; DMSO median 0, no signal -100. GFP signal change (wild-type ribosome), % (concentration not given with the values). hit rate 1.6% among 350,000. AID 720706;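 active means significant combined selectivity score with lowered wild-type GFP, culture density cut under 30%, mutant RFP and density less affected; inactive means any of these conditions unmet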
S100A4 inh HTS: S100A4-myosin IIA interaction inhibition; S100A4/TAMRA-MyoIIA peptide fluorescence polarization; inhibition, % at 10.7 µM; hit rate 0.14% among 360,000; AID 652163;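 active means mean inhibition of at least 70% across replicates, with every replicate also reaching that level; inconclusive means mean inhibition reaches 70% but some replicates fall short; inactive means mean inhibition below 70%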
Target sequence (P26447 whole entry, looked up): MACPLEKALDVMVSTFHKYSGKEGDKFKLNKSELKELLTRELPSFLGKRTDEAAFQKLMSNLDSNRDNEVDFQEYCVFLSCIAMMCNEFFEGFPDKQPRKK
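System – human S100A4 monomer protein, biochemical binding assay · Buffer or medium – Calcium-containing HEPES buffer, pH 7.2 · Timing – 5 min between mix addition and reading · Also added – TAMRA-labelled myosin IIA heavy-chain peptide probe, 5 nM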
MLL AF4-AF9 inh: MLL-AF4/AF9 protein interaction inhibition | AlphaScreen, biotin-AF4 peptide binding to FLAG-AF9 | inhibition, % at 10 µM | hit rate 0.47% among 350,000;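 active means every replicate reaching a set inhibition limit, whatever the replicate mean, cut at about 25% in these data; inconclusive means mean inhibition reaches that limit but some replicates miss it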;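 further: 0% = plate neutral control median and 100% = total signal loss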
ERAP1 inh: ERAP1 (human) enzyme inhibition; recombinant ERAP1, Leu-AMC fluorescence, 60 min; AID 652197; hit rate 0.15% among 340,000; inhibition, % at 10.7 µM;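 active means mean replicate inhibition of at least 30%, or all replicates individually reaching that 30% level; inactive means mean below 30% and not every replicate reaching it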;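 further: 0% = neutral control wells and 100% = L-leucinethiol positive control wells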
SIRT5 inh: inhibitors of human sirtuin-5 desuccinylase | Q9NXA8 | Purified SirT5, succinyl-peptide AMC, trypsin-coupled fluorescence | inhibition, % at 15 µM | hit rate 1.1% among 330,000 | AID 652115; in the data active means inhibition above about 15%; inconclusive means no clear call, values can overlap the other calls
Target sequence (Q9NXA8 whole entry, looked up): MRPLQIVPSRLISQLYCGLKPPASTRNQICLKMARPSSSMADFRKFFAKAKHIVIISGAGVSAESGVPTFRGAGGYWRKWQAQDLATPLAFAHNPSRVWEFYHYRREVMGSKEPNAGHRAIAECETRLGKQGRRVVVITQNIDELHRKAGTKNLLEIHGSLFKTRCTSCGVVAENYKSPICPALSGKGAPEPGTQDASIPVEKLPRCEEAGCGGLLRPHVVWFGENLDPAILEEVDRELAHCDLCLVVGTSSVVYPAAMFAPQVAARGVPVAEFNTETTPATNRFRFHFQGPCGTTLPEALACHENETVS
Active calls of the source: *; ? = inconclusive; · = not tested or not shown.

SMILES | E-selectin induc | rRNA inh HTS | S100A4 inh HTS | MLL AF4-AF9 inh | ERAP1 inh | SIRT5 inh
COc1ccc(S(=O)(=O)Nc2ccc3c(c2)CC(=O)N([C@@H](C)CO)C[C@@H](C)[C@@H](CN(C)C(=O)NC2CCCCC2)O3)cc1 | 74* | 1 | 12 | -2 | -1 | 1
CCCCCCCNC(=O)C1(CC2CC(c3cccc(Br)c3)=NO2)CCN(C(=O)C2(C)CC2)CC1 (centres undefined) | 0 | -3 | 0 | -9 | -1 | ·
CCOC(=O)C1CCCN(C(=O)c2ccc3nc(-c4cccc(OC)c4)oc3c2)C1 (centres undefined) | · | -35* | -15 | 0 | 2 | 1
C[C@@H]1CN([C@H](C)CO)C(=O)c2cccc(NC(=O)c3ccncc3)c2O[C@@H]1CN(C)Cc1ccc(C(=O)Nc2ccccc2N)cc1 | 58* | 9 | 11 | 5 | -2 | ·
COc1ccc2c3c([nH]c2c1)[C@H](CO)N(C(=O)NC(C)C)CC31CCN(Cc2ccccc2)CC1 | 0 | -1 | · | 13 | · | ·
COc1ccc(S(=O)(=O)Nc2cccc3c2O[C@H](CN(C)S(=O)(=O)c2ccc(F)cc2)[C@H](C)CN([C@@H](C)CO)C3=O)cc1 | -1 | 2 | 2 | -24 | 1 | 1
CS(=O)(=O)N1C[C@@H]2C(c3ccc(Br)cc3)[C@H](C1)N2Cc1ccc(F)cc1 (some centres undefined) | · | -13 | · | · | · | ·
Cc1[nH]c2ccccc2c1N=Nc1cc(C(=O)O)cc(C(=O)O)c1 | 7 | -5 | -3 | 1 | 12 | 15
CCOC(=O)CSc1nc(C)c2cc(C)c(C)cc2n1 | 5 | · | -11 | -4 | 3 | 17*
CCC(=O)Nc1ccc2c(c1)C(=O)N(C)C[C@H](OC)[C@H](C)CN(C(=O)C1CC1)[C@H](C)CO2 | 0 | 1 | 9 | 0 | 2 | -8
COc1ccc(-c2nnn(CC(=O)N(Cc3ccco3)C(C(=O)NCC3CCCO3)c3ccco3)n2)cc1 (centres undefined) | 0 | -3 | -4 | -3 | -1 | 1
Clc1ccc2c(c1)c1ccccc1n2CN1CCOCC1 | · | -33* | -4 | · | 1 | 9
COC(=O)c1cc(C(=O)OC)n(Cc2ccc(F)cc2)c1C | 1 | -40* | 3 | 0 | 6 | 0
CC(C)(C)C1CCC(OCC(O)CN2CCN(c3ccccn3)CC2)CC1 (centres undefined) | 8 | -35* | -2 | -9 | -3 | -1
O=C(Nc1ccc(N2CCOCC2)cc1)c1cc2c(s1)CCCCC2 | 4 | -22* | -27 | 7 | 4 | 0
Cc1ccc(NC(=S)N2CCC(NC(=O)c3ccc(C)cc3)CC2)cc1 | · | 3 | 2 | 0 | 0 | -3
CO[C@H]1CN(C)C(=O)c2cc(NC(=O)c3nc4ccccc4s3)ccc2OC[C@H](C)NC[C@H]1C | 0 | -12 | -19 | 1 | 2 | 1.9*
COc1cnn(-c2ccc(Br)cc2)c(=O)c1SCc1ccccc1 | · | -10 | 4 | -4 | -1 | 28*
CCn1cc(/C=C(\NC(=O)c2cc(OC)c(OC)c(OC)c2)C(=O)NCCN2CCOCC2)c2ccccc21 | 0 | 6 | -2 | 2 | 0 | -2
O=C(c1cccc(F)c1)N1CC[C@@H]2[C@@H](CO)Nc3ccc(-c4ccccc4)cc3[C@@H]21 | 0 | -11 | -3 | 31* | 0 | 3
O=C(N1CCOCC1)C1(S(=O)(=O)c2ccccc2)CC=CC1 | 0 | -1 | -17 | -5 | 3 | ·
COC(=O)C1=C(C)N(C)C(=S)N(C)C1c1cccc(Br)c1 (centres undefined) | 0 | -34* | 4 | 1 | 0 | -5
CCCC(C)C(=O)Nc1nc(C)c(-c2csc(Nc3ccc(Cl)cc3)n2)s1 (centres undefined) | 0 | 3 | 0 | 3 | -2 | 31*
COc1ccc(NC(=O)Nc2ccc3c(c2)[C@@H]2C[C@@H](CC(=O)NCC4CC4)O[C@@H](CO)[C@@H]2O3)cc1 | 1 | -1 | 5 | 1 | 1 | -3
CCCC#Cc1ccc2c(c1)O[C@H](CN(C)C(=O)c1ccccc1F)[C@@H](C)CN([C@@H](C)CO)S2(=O)=O | 1 | -11 | 10 | 0 | 3 | 19*
SMILES | E-selectin induc | rRNA inh HTS | S100A4 inh HTS | MLL AF4-AF9 inh | ERAP1 inh | SIRT5 inh
Cc1noc(C)c1S(=O)(=O)Nc1ccc2c(c1)C(=O)N([C@@H](C)CO)C[C@H](C)[C@H](CN(C)C)OCCCC[C@H](C)O2 | 0 | 1 | 2 | -3 | 0 | 2
COc1ccc(C(=O)c2cc3ccc(O)cc3oc2=O)cc1 | · | -18* | -1 | 4 | 0 | 15
CCC(=O)N1CC2(C1)[C@H](c1ccc(-c3ccccc3C)cc1)[C@@H](CO)N2C(C)=O | 10 | -1 | 1 | 1 | 0 | -2
Cn1c(=O)c(Nc2ccc(O)cc2)c2c3c(cccc31)C(=O)c1ccccc1-2 | · | -12 | -2 | 29* | 1 | ·
C[C@H](CO)N1C[C@H](C)[C@H](CN(C)C(=O)Nc2cccc3ccccc23)Oc2ccc(NC(=O)C3CCCCC3)cc2CC1=O | 0 | -2 | -10 | -1 | 4 | 0
O=C(C1CCC1)N1CC(=O)N2[C@@H](CO)[C@@H](c3ccc(-c4ccccc4F)cc3)[C@@H]2C1 | 0 | -4 | -3 | -4 | 1 | -3
CC(C)Nc1nc(Oc2ccc(=O)n(-c3ccccc3)n2)nc(N(C)C)n1 | 0 | 7 | -2 | 1 | · | 2
COc1cc2nc(Nc3ccc(C)c(Cl)c3)nc(N)c2cc1OC | 0 | -70 | 6 | 33* | 8 | 1
CO[C@@H]1CN(C)C(=O)c2ccc(NC(=O)C3CC3)cc2OC[C@@H](C)N(CC2CCCC2)C[C@H]1C | 0 | -2 | 7 | 1 | -2 | 9
COc1ccccc1NC(=O)CSc1ccc(-c2cccs2)nn1 | 11 | -27* | -2 | 2 | 0 | 1
COc1ccc(C(=O)NC(=S)Nc2ccc(CN3CCOCC3)cc2)cc1Br | · | -22* | 1 | 5 | -3 | 16*
NNC(=O)Cn1c(-c2ccccc2)cc2ccccc21 | 1 | 9 | -3 | 0 | -1 | 21*
C[C@@H]1CCCCO[C@H](CN(C)C(=O)C2CCCCC2)[C@H](C)CN([C@@H](C)CO)C(=O)c2cc(NC(=O)Nc3ccc(F)cc3)ccc2O1 | 0 | 0 | -2 | 1 | 1 | 16*
O=C(CN1C(=O)C2CCCCC2C1=O)Nc1cccc(C(F)(F)F)c1 (centres undefined) | 1 | -15* | 0 | 1 | -1 | ·
O=C(Nc1cccc(N2C(=O)C=CC2=O)c1)c1cccs1 | 0 | 9 | -6 | 9 | 33* | 0
COCC(=O)N(C)C[C@@H]1Oc2ncc(C#Cc3ccc(OC)cc3)cc2C(=O)N([C@H](C)CO)C[C@H]1C | 0 | -3 | -16 | 0 | -3 | -1
CC(C)C#Cc1ccc2c(c1)O[C@H](CN(C)Cc1ccccc1)[C@@H](C)CN([C@@H](C)CO)S2(=O)=O | 3 | -1 | 30 | 6 | 1 | 8
COCC(=O)N1[C@H](CO)[C@H](c2ccccc2-c2ccccc2)[C@@H]1C#N | 0 | 5 | 2 | -3 | 2 | -2
NC(=S)NN=C1CCC2(CCCCC2)CC1 | · | 4 | 3 | -2 | 2 | 25*
